Data as given in ChEMBL document CHEMBL4477201, “Imidazopyridine and Pyrazolopiperidine Derivatives as Novel Inhibitors of Serine Palmitoyl Transferase” (J Med Chem, 2016).
Calls of active or inactive are those of the source. The calls are words filed in the database; no cut-off is given here.

Key:
[1] = molecular target: T1, Serine palmitoyltransferase 1 (Homo sapiens, UniProt O15269); assay: (§1) Inhibition of SPT1 in human MCF7 cells assessed as suppression of 14C-serine incorporation into ceramide incubated for 2 hrs in presence of 4-HPR; format: cell-based
T1 sequence (O15269 whole entry): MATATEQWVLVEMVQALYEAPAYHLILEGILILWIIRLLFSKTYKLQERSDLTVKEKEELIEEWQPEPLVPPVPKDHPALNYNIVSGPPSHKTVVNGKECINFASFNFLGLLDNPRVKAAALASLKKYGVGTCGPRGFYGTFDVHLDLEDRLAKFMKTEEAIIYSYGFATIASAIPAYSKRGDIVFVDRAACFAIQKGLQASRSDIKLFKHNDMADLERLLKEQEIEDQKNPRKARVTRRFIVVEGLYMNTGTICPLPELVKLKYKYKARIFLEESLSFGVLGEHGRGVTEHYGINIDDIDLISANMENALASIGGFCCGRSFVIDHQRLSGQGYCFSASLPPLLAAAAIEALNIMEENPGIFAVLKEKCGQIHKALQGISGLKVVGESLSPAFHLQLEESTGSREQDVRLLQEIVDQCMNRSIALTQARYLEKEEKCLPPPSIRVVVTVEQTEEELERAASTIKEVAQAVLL
Method in brief: (§2)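 Human MCF-7 cells incubated 2 h with a range of compound concentrations or DMSO control media. Medium contained 14C-serine plus 25 uM 4-HPR to activate SPT. 14C-serine-labeled ceramide products quantified to give EC50.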

Mus musculus [2] = assay: Reduction in plasma C18:0 ceramide level in diet-induced obese C57BL6 mouse at 0.5 mg/kg administered daily through oral gavage for 28 days measured 2 hrs post last dose relative to lean control; format: functional, organism-based
Method in brief: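 DIO mice received daily oral doses for 4 weeks as part of a dose-response study. Plasma was sampled 2 h after the final dose. Total and C18:0 plasma ceramides were measured and compared with those of lean control mice. At the end of dosing, the same cohort underwent an oral glucose tolerance test.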

[3] = molecular target: T1, Serine palmitoyltransferase 1; assay: Inhibition of human SPT1 expressed in microsomes of HEK293 cells incubated for 1hr by LC/MS analysis
Method in brief: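 SPT source was a microsomal fraction from HEK293 cells, with serine and palmitoyl coenzyme A as substrates. Formation of 3-ketodeoxysphinganine quantified by LC/MS. Inhibition determined at 10 concentrations per compound to give IC50.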

[4] = molecular target: T2, Serine palmitoyltransferase 1 (Homo sapiens) (UniProt O15269); assay: as §1; format: cell-based; method in brief: as §2
T2 sequence (whole entry): T1 sequence (O15269 whole entry)

[5] = Fraction unbound in rat; format: ADME
Rattus norvegicus [6] = assay: Increase in HDL level in cholic acid/cholesterol-fed Sprague-Dawley rat model of dyslipidemia administered bid through oral gavage measured after 1 week by FPLC analysis relative to vehicle-treated control; format: functional, organism-based
Method in brief: (§3)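 Sprague Dawley rats fed a cholic acid/cholesterol diet for 14 days, then dosed orally BID for 7 days at five dose levels, n=6. Serum ceramides and VLDL and HDL cholesterol compared with vehicle (dose 0). Mean ± SEM; Dunnett's test, p<0.05.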

[7] = Dissociation constant, pKa of the compound; format: physicochemical
[8] = Lipophilicity, log P of compound; format: physicochemical; settings: octanol/water
[9] = Drug uptake in diet-induced obese C57Bl/6 mouse liver at 1 mg/kg, po qd for 4 weeks measured 6 hrs post last dose; format: ADME, organism-based; settings: read-out: Drug uptake
Method in brief: (§4)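 Male DIO mice dosed orally for 4 weeks. Sacrificed 6 h after the last dose. Compound measured in serum (ng/mL) and liver (ng/g), and the liver:serum ratio calculated.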

[10] = AUC (0 to 24 hrs) in Sprague-Dawley rat at 1 mg/kg, iv; format: ADME, organism-based; set-up: time < 24 hr, dose 1 mg/kg, route intravenous; settings: in vivo
Method in brief: (§5)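 Single dose to fasted male Sprague Dawley rats, IV at 1 mg/kg or oral at 3 mg/kg. Plasma levels followed to derive AUC0-24hr, Cmax, half-life, Vdss and oral bioavailability.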

[11] = Cmax in Sprague-Dawley rat at 1 mg/kg, iv; format: ADME, organism-based; set-up: dose 1 mg/kg, route intravenous; settings: in vivo; method in brief: as §5
[12] = Half life in Sprague-Dawley rat at 1 mg/kg, iv; format: ADME, organism-based; settings: in vivo; method in brief: as §5
[13] = Volume of distribution at steady state in Sprague-Dawley rat at 1 mg/kg, iv; format: ADME, organism-based; settings: in vivo, read-out: Vdss; method in brief: as §5
[14] = AUC (0 to 24 hrs) in Sprague-Dawley rat at 3 mg/kg,po; format: ADME, organism-based; set-up: time < 24 hr, dose 3 mg/kg, route oral; settings: in vivo; method in brief: as §5
[15] = Cmax in Sprague-Dawley rat at 3 mg/kg,po; format: ADME, organism-based; set-up: dose 3 mg/kg, route oral; settings: in vivo; method in brief: as §5
[16] = Half life in Sprague-Dawley rat at 3 mg/kg,po; format: ADME, organism-based; settings: in vivo; method in brief: as §5
[17] = Volume of distribution at steady state in Sprague-Dawley rat at 3 mg/kg,po; format: ADME, organism-based; settings: in vivo
Method in brief: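 Male Sprague Dawley rats, fasted, single oral dose of 3 mg/kg. A parallel arm received 1 mg/kg IV. Plasma was sampled for pharmacokinetics over 0-24 hr. Steady-state volume of distribution is reported […], in mL/kg.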

[18] = Oral bioavailability in Sprague-Dawley rat at 3 mg/kg; format: ADME, organism-based; settings: in vivo; method in brief: as §5
Mus musculus [19] = assay: Reduction in total plasma ceramide level in C57BL6 mouse administered through gavage after 6 hrs by mass spectrometry relative to vehicle-treated control; format: functional
Method in brief: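 Normal C57bl6 mice given a single oral dose at six dose levels, n=3 per group. Plasma collected 6 h post dose. C16:0, C20:0, C22:0, C24:0 and C24:1 ceramides measured by mass spectrometry and summed; total reduction calculated versus vehicle. ED50 derived from the dose-response; mean ± SEM.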

Rattus norvegicus [20] = assay: Reduction in vLDL level in cholic acid/cholesterol-fed Sprague-Dawley rat model of dyslipidemia at 60 mg/kg administered bid through oral gavage measured after 1 week by FPLC analysis relative to vehicle-treated control; format: functional, organism-based; method in brief: as §3
Rattus norvegicus [21] = assay: Reduction in total plasma ceramide level in cholic acid/cholesterol-fed Sprague-Dawley rat model of dyslipidemia at 30 to 60 mg/kg administered bid through oral gavage measured after 1 week by FPLC analysis relative to vehicle-treated control; format: functional, organism-based; method in brief: as §3
Mus musculus [22] = assay: Reduction in total plasma ceramide level in diet-induced obese C57BL6 mouse administered daily through oral gavage for 28 days measured 2 hrs post last dose relative to lean control; format: functional, organism-based
Method in brief: (§6)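 DIO mice dosed orally for 28 days, with myriocin as positive control and lean mice as reference. Total and C18:0 plasma ceramides measured 2 h after the final dose.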

Mus musculus [23] = assay: Reduction in plasma C18:0 ceramide level in diet-induced obese C57BL6 mouse at 1 to 60 mg/kg administered daily through oral gavage for 28 days measured 2 hrs post last dose relative to lean control; format: functional, organism-based; method in brief: as §6
[24] = Toxicity in rat assessed as induction of gastric enteropathy during 14 days toxicology study; settings: in vivo, 336 h
Mus musculus [25] = assay: Reduction in serum insulin AUC in diet-induced obese C57BL6 mouse at 1 to 60 mg/kg, po qd for 4 weeks by oral glucose tolerance test relative to lean control; format: functional, organism-based
Method in brief: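 After 4 weeks of oral dosing, DIO mice underwent an oral glucose tolerance test. Insulin and glucose AUC compared with lean mice; trend assessed by ANOVA trend analysis.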

[26] = Toxicity in diet-induced obese C57Bl/6 mouse assessed as change in food intake at 1 to 60 mg/kg, po qd for 4 weeks; format: organism-based; settings: in vivo, 672 h
Method in brief: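 Food intake monitored in DIO mice during 4 weeks of daily oral dosing.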

[27] = Drug uptake in diet-induced obese C57Bl/6 mouse serum at 1 mg/kg, po qd for 4 weeks measured 6 hrs post last dose; format: ADME, organism-based; settings: read-out: Drug uptake; method in brief: as §4
[28] = Drug uptake in diet-induced obese C57Bl/6 mouse serum at 3 mg/kg, po qd for 4 weeks measured 6 hrs post last dose; format: ADME, organism-based; settings: read-out: Drug uptake; method in brief: as §4
[29] = Drug uptake in diet-induced obese C57Bl/6 mouse serum at 10 mg/kg, po qd for 4 weeks measured 6 hrs post last dose; format: ADME, organism-based; settings: read-out: Drug uptake; method in brief: as §4
[30] = Drug uptake in diet-induced obese C57Bl/6 mouse serum at 30 mg/kg, po qd for 4 weeks measured 6 hrs post last dose; format: ADME, organism-based; settings: read-out: Drug uptake; method in brief: as §4
[31] = Drug uptake in diet-induced obese C57Bl/6 mouse serum at 60 mg/kg, po qd for 4 weeks measured 6 hrs post last dose; format: ADME, organism-based; settings: read-out: Drug uptake; method in brief: as §4
[32] = Drug uptake in diet-induced obese C57Bl/6 mouse liver at 3 mg/kg, po qd for 4 weeks measured 6 hrs post last dose; format: ADME, organism-based; settings: read-out: Drug uptake; method in brief: as §4
[33] = Drug uptake in diet-induced obese C57Bl/6 mouse liver at 10 mg/kg, po qd for 4 weeks measured 6 hrs post last dose; format: ADME, organism-based; settings: read-out: Drug uptake; method in brief: as §4
[34] = Drug uptake in diet-induced obese C57Bl/6 mouse liver at 30 mg/kg, po qd for 4 weeks measured 6 hrs post last dose; format: ADME, organism-based; settings: read-out: Drug uptake; method in brief: as §4
[35] = Drug uptake in diet-induced obese C57Bl/6 mouse liver at 60 mg/kg, po qd for 4 weeks measured 6 hrs post last dose; format: ADME, organism-based; settings: read-out: Drug uptake; method in brief: as §4
[36] = Ratio of drug uptake in diet-induced obese C57Bl/6 mouse liver to serum at 1 mg/kg, po qd for 4 weeks measured 6 hrs post last dose; format: ADME, organism-based; method in brief: as §4
[37] = Ratio of drug uptake in diet-induced obese C57Bl/6 mouse liver to serum at 3 mg/kg, po qd for 4 weeks measured 6 hrs post last dose; format: ADME, organism-based; method in brief: as §4
[38] = Ratio of drug uptake in diet-induced obese C57Bl/6 mouse liver to serum at 10 mg/kg, po qd for 4 weeks measured 6 hrs post last dose; format: ADME, organism-based; method in brief: as §4
[39] = Ratio of drug uptake in diet-induced obese C57Bl/6 mouse liver to serum at 30 mg/kg, po qd for 4 weeks measured 6 hrs post last dose; format: ADME, organism-based; method in brief: as §4
[40] = Ratio of drug uptake in diet-induced obese C57Bl/6 mouse liver to serum at 60 mg/kg, po qd for 4 weeks measured 6 hrs post last dose; format: ADME, organism-based; method in brief: as §4
Mus musculus [41] = assay: Reduction in total liver ceramide level in diet-induced obese C57BL6 mouse at 1 to 60 mg/kg administered daily through oral gavage for 28 days measured 6 hrs post last dose relative to lean control; format: functional, organism-based
Method in brief: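 Liver total ceramide levels measured in DIO mice after 4 weeks of oral dosing.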

CCCCCCC(=O)CCCCCC/C=C/C[C@@H](O)[C@H](O)[C@@](N)(CO)C(=O)O [MYRIOCIN]
EC50 [1]: 49.5 nM
Activity (Mus musculus [2]): Active

CCCCCCC(=O)c1cc(-c2ccc(CC(=O)O)cc2)c2nccn2c1
IC50 [3]: 5.19 nM
inhibition [4]: Dose-dependent effect
EC50 [1]: 977 nM
fraction unbound [5]: < 0.02
Activity (Rattus norvegicus [6]): Dose-dependent effect
pKa [7]: 4.73
logP [8]: 3.97
concentration at 6 h [9]: 463 ng/g
AUC(0-t) at 24 h [10]: 1270 ng·h/mL
Cmax [11]: 2540 ng/mL
half-life [12]: 2.13 h
Vd [13]: 0.574 L/kg
AUC(0-t) at 24 h [14]: 2920 ng·h/mL
Cmax [15]: 1500 ng/mL
half-life [16]: 1.48 h
Vdss [17]: 1.84 L/kg
bioavailability [18]: 75%
Activity (Mus musculus [19]): Dose-dependent effect
ED50 (Mus musculus [19]; C57BL6, po): 1.04 mg/kg
Activity (Rattus norvegicus [20]): Active
Activity (Rattus norvegicus [21]): Active
Activity (Mus musculus [22]): Dose-dependent effect
Activity (Mus musculus [23]): Active
Activity [24]: Toxic
Activity (Mus musculus [25]): Active
Activity [26]: Non-Toxic
concentration at 6 h [27]: 88 ng/mL
concentration at 6 h [28]: 264 ng/mL
concentration at 6 h [29]: 341 ng/mL
concentration at 6 h [30]: 677 ng/mL
concentration at 6 h [31]: 3350 ng/mL
concentration at 6 h [32]: 789 ng/g
concentration at 6 h [33]: 2850 ng/g
concentration at 6 h [34]: 6580 ng/g
concentration at 6 h [35]: 181000 ng/g
Kp at 6 h [36]: 5
Kp at 6 h [37]: 3
Kp at 6 h [38]: 8
Kp at 6 h [39]: 10
Kp at 6 h [40]: 54
Activity (Mus musculus [41]): Active
